# Screening results from PubChem.
# HKDC1 inhibitor = inhibitors of human hexokinase HKDC1; Q2TB90; inhibition, % at 20 µM; actives 0.16% (n = 340,000); recombinant HKDC1, G6PDH/diaphorase resazurin coupled fluorescence;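 active = inhibition above about 35% when tested at 20 µM, limit read from the data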;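 note: plate controls were DMSO wells with enzyme for no effect and DMSO wells lacking enzyme for full effect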
#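 System: Recombinant HKDC1 hexokinase | Amount: HKDC1 at 5 µg/mL | Reagent: Glucose with 1 mM ATP | Doses: Single 20 µM dose | Incubation: Reaction time 90 min, room temperature, protected from light | Signal: Coupled resazurin fluorescence, excitation 525 nm, emission 613 nm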
# GSTO1 counter = counter-screen for RBBP9 inhibitors: inhibitors of human GSTO1; AID 1974; recombinant GSTO1, activity-based probe fluorescence polarization; actives 1.1% (n = 300,000); P78417; inhibition, % at 5.96 µM;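 active = inhibition above the campaign mean inhibition plus 3 SD, cut at about 35% in these data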;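 note: 0% = GSTO1-1 with DMSO and 100% = wells lacking GSTO1-1 enzyme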
# Target sequence (P78417 whole entry, looked up): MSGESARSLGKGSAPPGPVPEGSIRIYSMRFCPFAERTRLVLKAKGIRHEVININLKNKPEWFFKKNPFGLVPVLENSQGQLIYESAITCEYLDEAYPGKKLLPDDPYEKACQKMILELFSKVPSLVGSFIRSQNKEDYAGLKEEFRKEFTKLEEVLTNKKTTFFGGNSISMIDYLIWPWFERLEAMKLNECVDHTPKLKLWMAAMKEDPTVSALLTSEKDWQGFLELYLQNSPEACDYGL
# Fh CTSL1 inh = blocks F. hepatica cathepsin L1 in PFM18AAP counter-screen; recombinant F. hepatica cathepsin L1, Z-Leu-Arg-MCA fluorescence; inhibition, % at 5.96 µM; AID 1906; actives 0.49% (n = 300,000);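 active = inhibition above the mean of all tested compounds plus 3 SD, set per screening campaign, cut at about 17% in these data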;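 note: 0% = plate median of test compound wells and 100% = 1 µM Z-Phe-Ala-diazomethylketone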
# PAD4 FP inh = PAD4 (human) enzyme inhibition; Q9UM07; inhibition, % at 6.36 µM; recombinant PAD4, RCA probe fluorescence polarization; AID 485272; actives 0.41% (n = 330,000);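 active = percent inhibition above a cutoff equal to the mean of all tested compounds plus 3 SD, cut at about 15% in these data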;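 note: 0% = PAD4 with RCA probe and DMSO and 100% = probe without PAD4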
# UCH37 inh = blocks the human deubiquitinase UCH37; purified proteasome/UCH37, Ub-AMC cleavage fluorescence; inhibition, % (concentration not given with the values); actives 0.33% (n = 330,000); AID 588478;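 active = mean inhibition over replicate wells above about 20%, limit read from the data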;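 note: 0% = compound-free wells with enzyme and 100% = wells lacking proteasome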
#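 Material: Human UCH37 enzyme supplied as purified proteasome complex | Schedule: 30 min preincubation with enzyme, 25 min cleavage at room temperature | Detection: AMC fluorescence 355/460 nm | Measure: % inhibition of Ub-AMC cleavage fluorescence | Controls: Wells without proteasome as full block, compound-free enzyme plus substrate as uninhibited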
# TDP2 inh = blocks human TDP2 phosphodiesterase activity; recombinant TDP2, T5PNP hydrolysis, p-nitrophenol absorbance 415 nm; inhibition, % at 12.8 µM; actives 0.34% (n = 370,000); AID 720702;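 active = inhibition above the mean of all tested compounds plus 3 SD, set per campaign, cut at about 25% in these data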;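 note: 0% = DMSO with enzyme and 100% = buffer with substrate but no TDP2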
# Target sequence (O95551 whole entry, looked up): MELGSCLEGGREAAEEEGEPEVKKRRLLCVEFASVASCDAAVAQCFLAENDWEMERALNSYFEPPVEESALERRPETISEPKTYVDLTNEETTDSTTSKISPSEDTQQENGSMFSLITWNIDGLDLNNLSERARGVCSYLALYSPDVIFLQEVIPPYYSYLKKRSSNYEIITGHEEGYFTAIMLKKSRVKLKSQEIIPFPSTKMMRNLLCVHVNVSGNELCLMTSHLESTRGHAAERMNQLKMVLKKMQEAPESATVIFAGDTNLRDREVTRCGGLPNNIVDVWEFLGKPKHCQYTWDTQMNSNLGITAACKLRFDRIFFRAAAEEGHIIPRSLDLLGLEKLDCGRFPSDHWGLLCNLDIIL
#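 Material: recombinant human TDP2; quantity: TDP2 enzyme at 120 nM final; medium: Tris-HCl pH 7.5 with MgCl2; compound: single concentration, 12.8 µM nominal, with 1% DMSO; incubation: 2 h enzyme incubation at 37 °C; signal: epi absorbance; measure: percent inhibition; benchmarks: high control without enzyme, low control DMSO plus TDP2; repeats: singlicate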
# An asterisk follows results filed as active; nt = no result shown. Hits are enriched below; roughly 1.6% of the tested compounds scored in any of these assays.
SMILES,HKDC1 inhibitor,GSTO1 counter,Fh CTSL1 inh,PAD4 FP inh,UCH37 inh,TDP2 inh
Oc1ccc(-c2cn3ccccc3n2)cc1,8,-3,-2,-5,-66,8
O=C(CN1CCN(c2cccc(Cl)c2)CC1)NCc1ccccc1,-2,-3,24*,-4,3,-9
CC(=O)N1CCc2cc(S(=O)(=O)CCC(=O)NCc3cccs3)ccc21,-9,0,-1,6,2,4
COc1cc(Oc2ccccc2)nc(N)n1,-4,2,30*,-2,3,11
CCN(CC)C(=O)COc1ccc(C(C)=NNc2ncc(Cl)cc2Cl)cc1,nt,nt,nt,nt,5,nt
C#Cc1ccc([C@@H]2C=C(C(=O)N3CCOCC3)O[C@H](OCC)[C@H]2CCCO)cc1,-8,-5,-1,0,27*,-7
Cc1ccc(CNC(=O)CSc2nc(C)cc(C)c2C#N)cc1,-3,7,17*,0,5,8
COc1cc2c3nnc(-c4ccc(F)cc4)c-3cn(Cc3cccc(F)c3)c2cc1OC,7,4,63*,-1,-5,nt
Cc1cccc(OCC(=O)Nc2ccc(C(=O)c3ccc(C(=O)O)cc3)cc2)c1,6,-5,-3,0,35*,6
O=C(O)c1ccc(C=NN2CCN(Cc3ccc(Cl)cc3)CC2)cc1,nt,nt,nt,nt,2,nt
CCOc1ccc(Br)cc1S(=O)(=O)Nc1ccc(Cl)c(S(=O)(=O)N(CC)c2ccccc2)c1,15,-16,17*,-1,3,6
CCOc1ccc(C(C)=NNC(=O)c2nnn(-c3nonc3N)c2-c2cccs2)cc1,nt,nt,nt,nt,-217,nt
O=C(/C=C/c1ccco1)N1CCCC(c2ccccc2)C1 (centres undefined),5,10,2,1,26*,-7
O=C(Oc1oc(-c2ccco2)nc1C=Nc1ccccc1)c1ccco1,0,2,20*,-6,-2,nt
Oc1oc(-c2ccccc2)nc1/C=N/c1nccs1,5,-2,45*,1,nt,-2
Cc1cc(=O)n2c3c(c4c(cc13)c(CN(C)C)cc(=O)n4C)OC2,27,nt,nt,nt,nt,86*
CCC(CO)Oc1cc(NC(=O)c2ccc(F)cc2)c2ncn(C(C)C)c2c1 (centres undefined),11,nt,nt,2,2,-7
Cn1c(=O)oc2cc(S(=O)(=O)NCCc3ccccc3)ccc21,-2,35*,0,4,4,2
O=C(O)c1ccc(Nc2ccc([N+](=O)[O-])c3nonc23)cc1,2,nt,nt,nt,24*,13
CN(C)c1ccc(C(CNC(=O)c2ccccc2F)c2c[nH]c3ccccc23)cc1 (centres undefined),-1,-7,-2,0,26*,-5
Oc1ccccc1C=NNc1nn[nH]n1,nt,nt,nt,nt,0,nt
O=C(COc1ccc(Br)cc1)NCCCNC(=O)c1cccnc1,-3,-4,0,2,2,-11
CC1=NNC(=O)C1CCC(=O)NN=Cc1ccc(Cl)cc1 (centres undefined),nt,nt,nt,nt,5,nt
Clc1ccc(Oc2nc3ccccc3n3cccc23)cc1,-6,3,26*,-2,-2,-3
O=C(C1=C[C@H](c2ccccc2)C[C@H](OCCCCO)O1)N1CCN(Cc2ccc3c(c2)OCO3)CC1,2,-1,-3,1,4,2
SMILES,HKDC1 inhibitor,GSTO1 counter,Fh CTSL1 inh,PAD4 FP inh,UCH37 inh,TDP2 inh
CN1CCN(CC(=O)n2c3c(c4ccccc42)CCCC3)CC1,2,21,0,-1,8,29*
COc1ccc(NC(=O)C(=O)NNC(=O)c2cccs2)cc1,-9,-1,19*,-2,7,-2
CC(=O)Nc1ccc(C(C)=NNC(=O)c2ccc(COc3ccccc3Cl)o2)cc1,nt,nt,nt,nt,2,nt
COc1cc([N+](=O)[O-])cc(/C=N/NC(=O)C(C)Nc2cccc3ccccc23)c1O (centres undefined),8,-4,-2,-7,nt,-5
Cc1ccc(C(=O)NN=c2oc3ccccc3cc2C(N)=O)cc1,nt,nt,nt,nt,6,nt
CCOc1ccc(C=NNC(=S)NC2CC3CC2C2C=CCC32)cc1 (centres undefined),nt,nt,nt,nt,5,nt
Fc1ccc(C=NN2CCOCC2)c(F)c1,nt,nt,nt,nt,2,nt
O=C(/C=C/c1ccc(O)c(O)c1)OC(Cc1ccc(O)c(O)c1)C(=O)O (centres undefined),8,55*,3,5,nt,7
COc1cc(/C=C/C(=O)OC(C)C(=O)Nc2ccc(Cl)cn2)ccc1OC(F)F (centres undefined),2,nt,nt,2,-2,-7
CCOC(=O)c1c2c(n(C)c1COC)C(=O)C(=O)c1ccc(Br)cc1-2,nt,56*,6,1,nt,nt
Br/C(C=Nn1cnnc1)=C\c1ccccc1,nt,nt,nt,nt,1,nt
O=C(NC(=S)Nc1ccc(O)cc1)C1CCCC1,-2,nt,nt,0,3,-4
Clc1ccc(CN2CCSCC2)c(Cl)c1,1,5,6,5,1,10
Cc1ccc(S(=O)(=O)Nc2c(Cl)c(Cl)c(O)c3ccccc23)cc1,nt,77*,1,-17,nt,nt
COc1ccccc1C(=O)N/C(=C\c1ccccc1)C(=O)NCc1ccco1,-7,3,17*,6,2,-18
O=C1CC(c2nc3ccccc3[nH]2)CN1c1ccccc1 (centres undefined),-2,-4,-3,-4,1,5
CCn1c(SCC(=O)NNC(=S)Nc2ccc(C)cc2)nnc1-c1ccc(Cl)cc1,-11,35*,-1,-7,2,-2
CC(C)(C)NC(=O)NC(=O)COC(=O)COc1ccc2c(c1)CCC2,5,-2,-7,1,20*,1
CC(C)c1ccc(OCCCCCN2CCOCC2)cc1,-3,1,5,-1,3,10
COC(CN(C(=O)CCl)C(C(=O)NC1CCCCC1)c1ccccc1C)OC (centres undefined),-2,80*,20*,2,-17,-1
COc1cccc(C=NNC(=O)Cn2ccnc2C)c1,nt,nt,nt,nt,6,nt
CCc1nc(SCC(=O)Nc2nnc(CC)s2)c2c(C)c(C)sc2n1,3,35*,5,-2,3,9
Cc1ccc(C(=O)Nc2cccc(N(C)S(C)(=O)=O)c2)cc1S(=O)(=O)Nc1ccccc1,2,0,19*,-3,3,14
COC(=O)c1ccc(C=NN2CCN(c3ccccc3)CC2)cc1,nt,nt,nt,nt,2,nt
